Screening results from PubChem BioAssay.
Hits are enriched below; roughly 0.99% of the tested compounds scored in any of these assays.
CASP6 VEID inh = inhibitors of human caspase-6; P55212; inhibition, % at 12.5 µM; purified caspase-6, Z-VEID-R110 cleavage fluorescence; AID 686996; 350,000 tested, 0.53% active;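 active = mean inhibition across replicates at least about 35%, with every replicate also reaching that limit, limit read from the data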
Target sequence (P55212 24-179 limits assumed): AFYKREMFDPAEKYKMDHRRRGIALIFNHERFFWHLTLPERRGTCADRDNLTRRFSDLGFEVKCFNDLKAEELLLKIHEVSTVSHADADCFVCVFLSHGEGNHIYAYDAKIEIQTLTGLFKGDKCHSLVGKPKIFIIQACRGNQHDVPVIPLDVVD
Target sequence (P55212 194-293 limits assumed): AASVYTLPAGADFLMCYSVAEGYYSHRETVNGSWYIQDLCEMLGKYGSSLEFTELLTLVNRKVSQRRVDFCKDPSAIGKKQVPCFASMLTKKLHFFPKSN
NSD2 inh = blocks human histone methyltransferase NSD2. O96028. NSD2 peptide methylation, AlphaScreen, 120 min. inhibition, % at 12.5 µM. 310,000 tested, 0.54% active. AID 743445; in the data active = inhibition above about 50%
GC-A act = GC-A (human) enzyme activation; 370,000 tested, 0.14% active; HEK293 GC-A cells, cGMP TR-FRET, EC30 ANP; 0% at EC30 ANP, 100% saturating ANP; activation, % at 10 µM; P16066; in the data active = activation above about 40%
FN deposit inh = fibronectin deposition inhibition. AH1F fibroblasts, Alexa488-fibronectin deposition fluorescence, overnight. inhibition, % at 12.6 µM. 350,000 tested, 0.086% active;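 active = mean inhibition across replicates of 30% or more, regardless of how many single replicates reach that level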
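Assay system: AH1F fibroblast monolayer, labelled fibronectin deposition. Amount: 10000 cells per well. Also added: labelled fibronectin 24 nM. Compound: single-point pinned compound. Incubation: cell attachment 1 h, compound and FN exposure overnight. Detection: fluorescence after three HBSS washes, excitation 485 nm, emission 525 nm. Read-out: inhibition of fibronectin deposition signal.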
NPR2 activator = GC-B (human) receptor activation; 370,000 tested, 0.11% active; HEK293-GC-B cells, CNP EC30, cGMP TR-FRET; 0% at EC30 CNP, 100% saturating CNP; activation, % at 10 µM; P20594;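 active = activation at 10 µM reaching about 35% in either raw or pattern-adjusted values, limit read from the data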
CaV13 ICDI inh = Disruptors of the CACNA1D IQ motif to Ca2+-dependent inactivation inhibitor domain association, primary screening, Förster resonance energy transfer in intact living …; HEK cells, CFP/YFP FRET ICDI-IQ, plate reader, 10 min; percent FRET-ratio fall versus neutral wells; inhibition, % at 12.3 µM; 340,000 tested, 0.098% active;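 active = mean replicate inhibition of at least 30% and at least 1% of replicates passing that level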
Large screens that a line does not name were inactive.

COc1ccccc1OCc1ccc(C(=O)N(C)c2ccccc2)o1	CaV13 ICDI inh 39
CCCCNCCCOc1cc(Cl)ccc1Cl	none (no result: CASP6 VEID inh, FN deposit inh, CaV13 ICDI inh)
Cc1cccc(NC(=O)c2ccc(S(=O)(=O)N3CCCCC3)cc2)n1	FN deposit inh 38 (no result: NSD2 inh)
O=C(CSc1nnc2ccccn12)NC(=O)c1ccccc1Cl	CASP6 VEID inh 39
CC1Cc2ccccc2N1CC(=O)c1c(N)n(Cc2ccccc2)c(=O)n(C)c1=O (stereo unspecified)	none
CC1CC(C)CN(S(=O)(=O)c2ccc(F)c(C(=O)NC3CCCCC3C)c2)C1 (stereo unspecified)	CASP6 VEID inh 62
COc1ccc(CN(C)C[C@@H]2Oc3ccc(NC(=O)Nc4c(C)noc4C)cc3C(=O)N([C@@H](C)CO)C[C@@H]2C)cc1	none (no result: NSD2 inh, GC-A act, NPR2 activator, CaV13 ICDI inh)
Clc1ccc(OCCSc2ncccn2)cc1	GC-A act 55 (no result: CASP6 VEID inh, FN deposit inh)
CC(=O)NC(Cc1c[nH]c2ccccc12)C(=O)NCc1ccco1 (stereo unspecified)	none
CN(CCO)c1ccc(C=NNc2ccc([N+](=O)[O-])cc2S(=O)(=O)Nc2ccccc2C(=O)O)cc1	CASP6 VEID inh 37 (no result: NSD2 inh)
O=C(O)c1ccc2c(c1)C1C=CCC1C(c1cc3c(cc1Br)OCO3)N2 (stereo unspecified)	none
O=c1oc2cc(O)c(Cl)cc2c2ccccc12	none (no result: CASP6 VEID inh)
O=C(O)c1ccccc1NS(=O)(=O)c1ccc(NNC(=S)Nc2ccc(OC(F)F)cc2)c([N+](=O)[O-])c1	NSD2 inh 110
CC(C)C(=O)C1=Cc2cccc([N+](=O)[O-])c2OC1N1CCOCC1 (stereo unspecified)	CASP6 VEID inh 37
CCCN1CCc2c(sc(NC(=O)C3CCN(S(=O)(=O)c4cccs4)CC3)c2C(N)=O)C1	CaV13 ICDI inh 34
CCn1c(O)c(C=Nc2ccccc2)sc1=S	none (no result: FN deposit inh)
Cc1cc(NS(=O)(=O)c2ccc(C(C)C)cc2)no1	none
C[C@@H]1CN([C@H](C)CO)C(=O)c2cccc(NC(=O)Nc3ccc4c(c3)OCO4)c2O[C@@H]1CN(C)CC1CCCCC1	none (no result: NSD2 inh, GC-A act, NPR2 activator, CaV13 ICDI inh)
O=C(C=Cc1ccco1)c1cc(Cl)ccc1O	CASP6 VEID inh 45
O=C(O)CCc1ccc(S(=O)(=O)Nc2cc(C(F)(F)F)ccc2N2CCCC2)cc1	CASP6 VEID inh 67
O=C(C1CCOCC1)N1C[C@H]2[C@@H](c3ccccc31)[C@H](CO)N2C(=O)c1ccccc1	none (no result: NSD2 inh, GC-A act, FN deposit inh, NPR2 activator, CaV13 ICDI inh)
COCCNC(=O)c1ccc(-c2cn[nH]c2)c2ccoc12	none
CN(C)C(=O)c1ccc(-c2ccc3c(c2)[C@H]2[C@H](CCN2C(=O)C2CCC2)[C@@H](CO)N3C)cc1	none (no result: NSD2 inh, GC-A act, NPR2 activator, CaV13 ICDI inh)
COc1ccc(C(=O)Nc2ccc3[nH]ccc3c2)cc1	none
CC(C)NC(=O)Nc1ccc2c(c1)C(=O)N([C@@H](C)CO)C[C@H](C)[C@H](CN(C)C)OCCCC[C@@H](C)O2	none (no result: NSD2 inh, GC-A act, NPR2 activator, CaV13 ICDI inh)
CCN(CC)CCNC(=O)c1sc2nc(-c3ccccc3)cn2c1C	CaV13 ICDI inh 48 (no result: NSD2 inh)
Cc1ccc2nc(/C(C#N)=C/c3ccc(O)c(O)c3)[nH]c2c1	NSD2 inh 94.1
CSc1ccccc1NC(=O)Nc1ccccc1	CASP6 VEID inh 44 (no result: FN deposit inh)
C[C@H](O)C#Cc1cnc2c(c1)C(=O)N([C@H](C)CO)C[C@H](C)[C@@H](CN(C)CC1CCOCC1)O2	none (no result: NSD2 inh, GC-A act, NPR2 activator, CaV13 ICDI inh)
c1ccc(-c2nc(-n3ccnc3)nc(-n3ccnc3)n2)cc1	none (no result: CASP6 VEID inh)
O=C(O)c1cc(S(=O)(=O)Nc2ccc3cn[nH]c3c2)ccc1O	CASP6 VEID inh 60
CCn1c(=O)c(C(=O)CN2c3ccccc3CC2C)c(N)n(Cc2ccccc2)c1=O (stereo unspecified)	GC-A act 41
NC(=O)C1C(=O)c2ccccc2C1(C[N+](=O)[O-])c1ccccc1 (stereo unspecified)	CASP6 VEID inh 69
CC(=O)Nc1ccc(C=NNc2ccc(S(=O)(=O)Nc3ccccc3C(=O)O)cc2[N+](=O)[O-])cc1	none
CN(C)C(=O)c1ccc(-c2ccc3c(c2)[C@@H]2[C@@H](CCN2C(=O)c2ccc(F)cc2)[C@H](CO)N3C)cc1	FN deposit inh 30.9 (no result: NSD2 inh, GC-A act, NPR2 activator, CaV13 ICDI inh)
